Experimental data as given in PMC6893110 (Molecular imaging and biology, 2020).

Assays:
S1R [1] = settings: read-out: Kd for S1R; binding to S1R; no reference given; cited from earlier work
LNCaP tumors = test: PET imaging blocking study in LNCaP tumor-bearing mice; assay type: in vivo, athymic nude mice; settings: 100-fold excess of cold IPAG co-injected with [^124I]IPAG
In short: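 LNCaP cells (5×10^6 in 1:1 Matrigel/medium) were grown s.c. on the hind limb of athymic nude mice for 3–5 weeks. Mice got 0.1% KI i.p. 1 h before i.v. tracer (200 μCi in 150 μL 0.5% ethanol/saline) co-injected with 100-fold excess unlabeled IPAG. Under 2% isoflurane, mice were imaged by microPET at 4, 24 and 72 h. %ID/g came from regions of interest drawn on the PET images.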

MCF-7 tumor xenografts = test: In vivo tracer dilution; parameters: species or system athymic nude mice; settings: for reduction of [^124I]IPAG tumor uptake: 100-fold excess of IPAG
In short: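 MCF7-xenografted athymic nude mice (estradiol-supplemented, 100–300 mm³ tumors) got KI i.p. 1 h before i.v. co-injection. […] Mice were euthanised at 24, 48 or 72 h and organs weighed and gamma-counted. %ID/g was decay- and background-corrected.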

[2] = Solubility of IPAG in assay media; assay type: physicochemical; settings: in both cell media and PBS
S1R [3] = molecular target: S1R (Homo sapiens, UniProt Q99720); assay type: binding
MCF7 tumor xenografts = test: PET imaging of [^124I]IPAG in MCF7 tumor-bearing mice; assay type: in vivo, athymic nude mice
In short: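 Female athymic nude mice (n=5) carried estradiol-supported s.c. MCF7 xenografts on the right forelimb (100–300 mm³). They got 0.1% KI i.p. 1 h before i.v. tracer (200 μCi, 7.4 MBq, in 150 μL 0.5% ethanol/saline). Mice were anaesthetised with 2% isoflurane in air for 15 min and scanned by microPET at serial times up to 144 h post-injection. Images were read visually and tumor maximum pixel values recorded.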

MCF7 tumors = test: Ex vivo biodistribution of [^124I]IPAG in MCF7 tumor-bearing mice; parameters: species or system athymic nude mice; settings: n = 5
In short: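 Female athymic nude mice (6–8 wk) got s.c. 17β-estradiol pellets (0.75 mg) 72 h before s.c. forelimb implant of 1×10^7 MCF7 cells in 1:1 Matrigel/medium. Tumors were 100–300 mm³. Mice got 0.1% KI i.p. 1 h before i.v. tracer (20–30 μCi in 5% ethanol/0.9% saline) and were euthanised by CO₂ at 4, 24, 48 or 72 h. Organs were weighed and gamma-counted, with background and decay correction. Injected dose was taken from syringe activity before and after injection. Results are %ID/g, mean and SD.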

Chain of S1R (Homo sapiens, UniProt Q99720) (Q99720 whole entry): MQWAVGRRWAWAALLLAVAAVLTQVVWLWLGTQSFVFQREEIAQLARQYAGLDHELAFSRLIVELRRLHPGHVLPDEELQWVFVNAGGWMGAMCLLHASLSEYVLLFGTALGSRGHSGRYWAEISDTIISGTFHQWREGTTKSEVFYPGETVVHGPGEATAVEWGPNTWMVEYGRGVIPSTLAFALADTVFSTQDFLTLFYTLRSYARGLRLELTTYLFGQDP

Compound: N=C(Nc1ccc(I)cc1)NC1C2CC3CC(C2)CC1C3 (stereo not shown) [IPAG, 1-(4-iodophenyl)-3-(2-adamantyl)guanidine]
- Kd (S1R [1]): 9 nM
- calculated %ID/g values (PET ROI) versus [^124I]IPAG alone (LNCaP tumors): significantly lower
- reduction of [^124I]IPAG tumor uptake (MCF-7 tumor xenografts; 24 h): 81.14%
- reduction of [^124I]IPAG tumor uptake (MCF-7 tumor xenografts; 48 h): 88.74%
- solubility [2]: poor solubility
- IC50 (S1R [3]): 4.7 to 14.1 nM
- inhibitory constants in vitro (S1R [3]; competition against radioiodinated IPAG, sigma-1): nanomolar
- clearance time from background organs (MCF7 tumor xenografts; PET imaging, mice): around 24 h

Compound: N=C(Nc1ccc([124I])cc1)NC1C2CC3CC(C2)CC1C3 (stereo not shown) [[^124I]IPAG, I-124 labeled 1-(4-iodophenyl)-3-(2-adamantyl)guanidine]
- %ID/g uptake in MCF7 tumors (MCF7 tumors; 4 h post i.v. injection): 1.53 ± 0.27 %ID/g
- %ID/g uptake in MCF7 tumors (MCF7 tumors; 24 h post i.v. injection): 1.09 ± 0.24 %ID/g
- %ID/g uptake in MCF7 tumors (MCF7 tumors; 48 h post i.v. injection): 0.94 ± 0.23 %ID/g
- uptake at extended time post injection (PET imaging) (MCF7 tumor xenografts; 144 h post injection): ~ 0.17 % ID/g

Compound: O=C(CCCN1CCC(O)(c2ccc(Cl)cc2)CC1)c1ccc(F)cc1 [haloperidol]
- inhibition of [^124I]IPAG uptake in tumor (MCF-7 tumor xenografts; 3.5-fold excess of haloperidol i.v. with tracer, 72 h p.i.): about 3 fold
